Data from ChEMBL document CHEMBL4028901, “Novel Antitubercular 6-Dialkylaminopyrimidine Carboxamides from Phenotypic Whole-Cell High Throughput Screening of a SoftFocus Library: Structure-Activity Relationship and Target Identification Studies” (J Med Chem, 2017).
In brackets after ≈: the same amount, converted by molar mass.

Key:
[1] = system: Mycobacterium tuberculosis; experiment: Antibacterial activity against Mycobacterium tuberculosis H37RvMA grown in 7H9/ADC medium measured 7 to 14 days post inoculation by broth microdilution method; format: functional
[2] = system: Mycobacterium tuberculosis; experiment: Antibacterial activity against Mycobacterium tuberculosis H37RvMA grown in GAST/Fe medium measured 7 to 14 days post inoculation by broth microdilution method; format: functional
In short: (§1)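 H37RvMa grown to OD600 0.6–0.7, diluted 1:100 in GAST/Fe. Compounds two-fold serially diluted from a top concentration of 640 μM, in duplicate. Incubated at 37 °C with humidification.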

Vero = experiment: Cytotoxicity against African green monkey Vero cells assessed as reduction in cell viability by MTT assay; format: cell-based; conditions: Chlorocebus sabaeus
In short: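 MTT assay in Vero cells, samples in triplicate on one occasion. Stocks at 20 mg/mL in DMSO, diluted in complete medium as 10-fold serial dilutions over 6 concentrations. Emetine used as reference. IC50 derived by non-linear dose-response curve fitting.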

[3] = Kinetic solubility of the compound in fasted-state simulated intestinal fluid at 10 to 220 uM at pH 6.5 after 2 hrs by shake flask method; format: physicochemical; conditions: read-out: Kinetic_solubility
In short: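 Miniaturised shake flask. 10 mM DMSO stocks spiked 1:50 into duplicate FaSSIF (pH 6.5), 2% final DMSO. Shaken 2 h at 25 °C, filtered, analysed by HPLC-DAD against calibration standards (10–220 μM).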

[4] = Lipophilicity, log P of the compound at 100 uM at pH 7.4 after 3 hrs by shake-flask method; format: physicochemical; conditions: buffer
In short: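 Shake-flask method run in triplicate. A 10 mM stock was spiked into a 1:1 mixture of phosphate buffer (pH 7.4) and n-octanol, then shaken at 1500 rpm on an orbital shaker for 3 h at room temperature.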

[5] = Kinetic solubility of the compound in pH 7.4 solution at 10 to 220 uM after 2 hrs by shake flask method; format: physicochemical; conditions: buffer, pH 7.4, 2 h, 220 µM
Liver [6] = experiment: Metabolic stability in rat liver microsomes assessed as compound remaining at 0.1 uM after 30 mins by LC-MS/MS analysis; format: ADME, microsome; conditions: 0.5 h
In short: (§2)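 Compound at 0.1 μM incubated in duplicate with mouse, rat or pooled human liver microsomes (0.4 mg/mL) at 37 °C. Run with and without 1 mM NADPH, sampled at predetermined time points.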

Plasma = experiment: Fraction unbound in human plasma at 5 uM pre-incubated for 1 hr by ultra-centrifugation and LC-MS/MS method; format: ADME, cell-free
In short: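 Pooled human plasma spiked to 5 μM and pre-incubated 1 h at 37 °C. Duplicate aliquots ultracentrifuged 4 h at 37 °C; an unspun aliquot served as the total sample. Analyte measured by LC-MS/MS.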

Liver [7] = experiment: Metabolic stability in human liver microsomes assessed as compound remaining at 0.1 uM after 30 mins by LC-MS/MS analysis; format: ADME, microsome; conditions: 0.5 h; in short: as §2
Liver [8] = experiment: Metabolic stability in mouse liver microsomes assessed as compound remaining at 0.1 uM after 30 mins by LC-MS/MS analysis; format: ADME, microsome; conditions: 0.5 h; in short: as §2
Mus musculus [9] = experiment: Apparent elimination half life in C57/BL6 mouse at 20 mg/kg, po measured up to 24 hrs post dose by LC-MS/MS analysis; format: ADME, organism-based; conditions: in vivo
In short: (§3)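 Male mice, 3 per route, not fasted, free access to water. Oral dose given as aqueous suspension in 0.5% (w/v) hydroxypropyl methylcellulose with 0.4% (v/v) Tween 80. Blood drawn into heparinised tubes at 0.5, 1, 3, 5, 8, 12 and 24 h, kept below -15 °C, protein-precipitated with ice-cold acetonitrile. Quantified by LC-MS/MS against standards made in drug-free mouse blood.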

Mus musculus [10] = experiment: Cmax in C57/BL6 mouse at 20 mg/kg, po measured up to 24 hrs post dose by LC-MS/MS analysis; format: ADME, organism-based; design: dose 20 mg/kg, route oral; conditions: in vivo; in short: as §3
Mus musculus [11] = experiment: Tmax in C57/BL6 mouse at 20 mg/kg, po measured up to 24 hrs post dose by LC-MS/MS analysis; format: ADME, organism-based; conditions: in vivo; in short: as §3
Mus musculus [12] = experiment: AUC (0 to infinity) in C57/BL6 mouse at 20 mg/kg, po measured up to 24 hrs post dose by LC-MS/MS analysis; format: ADME, organism-based; design: dose 20 mg/kg, route oral, time infinity; conditions: in vivo; in short: as §3
Mus musculus [13] = experiment: Oral bioavailability in C57/BL6 mouse at 20 mg/kg measured up to 24 hrs post dose by LC-MS/MS analysis; format: ADME, organism-based; conditions: in vivo; in short: as §3
Mus musculus [14] = experiment: Apparent elimination half life in C57/BL6 mouse at 5 mg/kg, iv measured up to 24 hrs post dose by LC-MS/MS analysis; format: ADME, organism-based; conditions: in vivo
In short: (§4)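 Male mice, 3 animals, not fasted, given an IV bolus in 10% DMSO, 50% propylene glycol/ethanol (4:1) and 40% polyethylene glycol or water. Blood sampled into heparinised tubes at 0.17, 0.5, 1, 3, 5, 8, 12 and 24 h, stored frozen, precipitated with ice-cold acetonitrile. Measured by LC-MS/MS with internal standards against blood-matrix calibration standards.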

Mus musculus [15] = experiment: Volume of distribution in C57/BL6 mouse at 5 mg/kg, iv measured up to 24 hrs post dose by LC-MS/MS analysis; format: ADME, organism-based; conditions: in vivo; in short: as §4
Mus musculus [16] = experiment: AUC (0 to infinity) in C57/BL6 mouse at 5 mg/kg, iv measured up to 24 hrs post dose by LC-MS/MS analysis; format: ADME, organism-based; design: dose 5 mg/kg, route intravenous, time infinity; conditions: in vivo; in short: as §4
Liver [17] = experiment: Drug metabolism in BALB mouse liver microsomes assessed as cleavage of amide bound on RHS at 10 uM after 1 hr by LC-MS/MS analysis; format: ADME, microsome
In short: (§5)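 Incubation at 37 °C for 1 h with shaking in 100 mM phosphate buffer pH 7.4, 1 mg/ml microsomes, 5 mM MgCl2 and 1 mM NADPH. Ice-cold acetonitrile precipitation, filtration, then LC-MS/MS. Controls: unincubated sample, and samples lacking NADPH or lacking microsomes; propranolol 10 μM as positive control. Metabolites found by comparing T60 with T0 and no-NADPH chromatograms, with product ion spectra of [M+H]+ compared against parent and synthetic standards where available.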

Liver [18] = experiment: Drug metabolism in BALB mouse liver microsomes assessed as N-demethylation on LHS at 10 uM after 1 hr by LC-MS/MS analysis; format: ADME, microsome; in short: as §5
[19] = system: Mycobacterium tuberculosis; experiment: Antibacterial activity against Mycobacterium tuberculosis […] SAWC1125 grown in middlebrook 7H9 medium measured on day 7 and 14 by MABA assay; format: functional; conditions: 168 h
In short: (§6)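 Clinical M. tuberculosis strains tested by broth microdilution in 7H9 medium. On days 7 and 14, Alamar Blue added and plates reincubated 24 h at 37 °C. Colour read by eye (blue means no growth, pink means growth). MIC90 is the lowest concentration with no colour change.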

[20] = system: Mycobacterium tuberculosis; experiment: Antibacterial activity against Mycobacterium tuberculosis […] SAWC3933 grown in middlebrook 7H9 medium measured on day 7 and 14 by MABA assay; format: functional; conditions: 168 h; in short: as §6
[21] = system: Mycobacterium tuberculosis; experiment: Antibacterial activity against Mycobacterium tuberculosis […] SAWC3385 grown in middlebrook 7H9 medium measured on day 7 and 14 by MABA assay; format: functional; conditions: 168 h; in short: as §6
[22] = system: Mycobacterium tuberculosis; experiment: Antibacterial activity against Mycobacterium tuberculosis […] SAWC3200 grown in middlebrook 7H9 medium measured on day 7 and 14 by MABA assay; format: functional; conditions: 168 h; in short: as §6
[23] = system: Mycobacterium tuberculosis; experiment: Antibacterial activity against Mycobacterium tuberculosis […] SAWC3388 grown in middlebrook 7H9 medium measured on day 7 and 14 by MABA assay; format: functional; conditions: 168 h; in short: as §6
[24] = system: Mycobacterium tuberculosis; experiment: Antibacterial activity against Mycobacterium tuberculosis […] SAWC3906 grown in middlebrook 7H9 medium measured on day 7 and 14 by MABA assay; format: functional; conditions: 168 h; in short: as §6
[25] = system: Mycobacterium tuberculosis; experiment: Antibacterial activity against cytochrome bd oxidase knockout GFP-fused Mycobacterium tuberculosis H37RvMA grown in GAST/Fe medium measured on day 7 and day 14 post inoculation by fluorescence plate reader assay; format: functional
[26] = system: Mycobacterium tuberculosis; experiment: Antibacterial activity against cytochrome bd oxidase knockout GFP-fused Mycobacterium tuberculosis H37RvMA grown in 7H9/GLU/ADC medium measured on day 7 and day 14 post inoculation by fluorescence plate reader assay; format: functional; conditions: Mycobacterium tuberculosis, H37RvMA; read-out: MIC99
[27] = system: Mycobacterium tuberculosis; experiment: Antibacterial activity against wild type Mycobacterium tuberculosis H37Rv grown in GAST/Fe medium measured on day 14 post inoculation by broth microdilution method; format: functional; conditions: 336 h; in short: as §1
[28] = system: Mycobacterium tuberculosis; experiment: Antibacterial activity against Mycobacterium tuberculosis H37Rv grown in middlebrook 7H9 medium measured on day 7 and 14 by MABA assay; format: functional; conditions: 168 h

| Compound | MIC99 [1] | MIC99 [2] | IC50 (Vero) | solubility kinetic at 2 h [3] | logD at 3 h, 100 µM [4] | Kinetic_solubility [5] | Stability (Liver [6]) | Fu (Plasma) | Stability (Liver [7]) | Stability (Liver [8]) | betat1/2(app) (Mus musculus [9]) | Cmax (Mus musculus [10]) | AUC (Mus musculus [12]) | F (Mus musculus [13]) | betat1/2(app) (Mus musculus [14]) | Vd (Mus musculus [15]) | AUC (Mus musculus [16]) | MIC90 [19] | MIC90 [20] | MIC90 [21] | further results |
| --- | --- | --- | --- | --- | --- | --- | --- | --- | --- | --- | --- | --- | --- | --- | --- | --- | --- | --- | --- | --- | --- |
| CN(Cc1ccc(C(F)(F)F)cc1)c1cc(C(=O)Nc2ccccc2)ncn1 | 5 µM (≈ 1.93 µg/mL) | 5 µM (≈ 1.93 µg/mL) | 258 µM | 5 µM (≈ 1.93 µg/mL) | 5 | < 5 µM | 87% | 0.11% | 55% | 60% | 8.7 h | 2200 nM | 1334 µM·min | 28% | 4.6 h | 4.3 L/kg | 1224 µM·min | – | – | – | Tmax (Mus musculus [11]): 1 h; Drug metabolism (Liver [17]): Metabolite_Detected; Drug metabolism (Liver [18]): Metabolite_Detected |
| CN(Cc1ccc(C(F)(F)F)nc1)c1cc(C(=O)Nc2nncs2)ncn1 | 50 µM (≈ 19.8 µg/mL) | 5 µM (≈ 1.98 µg/mL) | 28 µM | 195 µM (≈ 77.1 µg/mL) | 1.4 | 191 µM | 88% | 0.32% | 100% | 78% | 3 h | 10800 nM | 5614 µM·min | 67% | 3 h | 1.7 L/kg | 2106 µM·min | 2.5 µM (≈ 0.988 µg/mL) | 10 to 20 µM (≈ 3.95 to 7.91 µg/mL) | 10 µM (≈ 3.95 µg/mL) | MIC90 [22]: 2.5 to 5 µM (≈ 0.988 to 1.98 µg/mL); MIC90 [23]: 10 µM (≈ 3.95 µg/mL); MIC90 [24]: 2.5 to 5 µM (≈ 0.988 to 1.98 µg/mL); Tmax (Mus musculus [11]): 1 h |
| CN(Cc1ccc(C(F)(F)F)cc1)c1cc(C(=O)NC2CCCCC2)ncn1 | – | – | – | – | – | 5 µM | – | – | – | – | – | – | – | – | – | – | – | – | – | – | MIC99 [25]: 12 µM (≈ 4.71 µg/mL); MIC99 [26]: > 125 µM |
| CC(C)Oc1ccc(NC(=O)c2cc(N(C)Cc3ccc(F)cc3)ncn2)cc1 | 5 µM (≈ 1.97 µg/mL) | 1.2 µM (≈ 0.473 µg/mL) | 254 µM | < 5 µM | 5 | – | 43% | 0.04% | 64% | 37% | – | – | – | – | – | – | – | 2.5 µM (≈ 0.986 µg/mL) | 2.5 µM (≈ 0.986 µg/mL) | 0.31 µM (≈ 0.122 µg/mL) | MIC99 [27]: 1.25 to 5 µM (≈ 0.493 to 1.97 µg/mL); MIC90 [28]: 1.25 µM (≈ 0.493 µg/mL); MIC90 [22]: < 0.08 µM; MIC90 [23]: 0.31 µM (≈ 0.122 µg/mL); MIC90 [24]: 0.31 µM (≈ 0.122 µg/mL) |
| CN1CCN(c2ccc(NC(=O)c3cc(N(C)Cc4ccc(C(F)(F)F)cc4)ncn3)cc2)CC1 | 3.13 µM (≈ 1.52 µg/mL) | 1.25 µM (≈ 0.606 µg/mL) | 161 µM | 150 µM (≈ 72.7 µg/mL) | 5 | < 5 µM | 37% | 0.14% | 57% | 21% | 15.8 h | 420 nM | 564 µM·min | 26% | 10.3 h | 21.8 L/kg | 540 µM·min | 2.5 to 5 µM (≈ 1.21 to 2.42 µg/mL) | 1.25 to 2.5 µM (≈ 0.606 to 1.21 µg/mL) | 1.25 µM (≈ 0.606 µg/mL) | MIC90 [28]: 1.25 to 2.5 µM (≈ 0.606 to 1.21 µg/mL); MIC90 [22]: 1.25 µM (≈ 0.606 µg/mL); MIC90 [23]: 1.25 to 2.5 µM (≈ 0.606 to 1.21 µg/mL); MIC90 [24]: 0.31 to 0.63 µM (≈ 0.15 to 0.305 µg/mL) |
